The text below walks through data of ChEMBL document CHEMBL5096186, “Design, Synthesis, and Biological Evaluation of Novel Pyrimido[4,5-b]indole Derivatives Against Gram-Negative Multidrug-Resistant Pathogens” (J Med Chem, 2021).

The structures appear in SMILES notation. Values after ≈ are worked out from the molar mass of the structure shown.

The subject of data set [1] is Staphylococcus epidermidis. As to the kind of experiment: Antibacterial activity against methicillin-sensitive Staphylococcus epidermidis strains 15 1 to 4 assessed as reduction in bacterial growth incubated for 18 to 20 hrs by CLSI based microdilution method. The data set is classed as functional. Conditions: time 18-20 hrs. In short, it runs like this: (§1)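 Broth microdilution per CLSI. Compounds dissolved in DMSO (levofloxacin and meropenem in water) as 64 μg/mL stock, then serial twofold dilutions in broth giving 64 to 0.008 μg/mL. […] Clinical isolates tested as several strains per group; racemic GP-1 served as positive control; values given as MIC ranges.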

Data set [2] relates to Pseudomonas aeruginosa. In words: Antibacterial activity against multidrug resistant Pseudomonas aeruginosa strains 15 1 to 3 assessed as reduction in bacterial growth incubated for 18 to 20 hrs by CLSI based microdilution method. The data set is classed as functional. Conditions: time 18-20 hrs. The method in brief: as §1
In data set [3] the test system is Escherichia coli. In words: Antibacterial activity against Escherichia coli ATCC 35218 strains 15 1 to 3 assessed as reduction in bacterial growth incubated for 18 to 20 hrs by CLSI based microdilution method. The data set is classed as functional. As to conditions: time 18-20 hrs. The method in brief:
(§2)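 CLSI broth microdilution. Compounds in DMSO (levofloxacin and meropenem in water), serial twofold dilutions in broth, 64 to 0.008 μg/mL. […] Results reported as MIC ranges across strains.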

The subject of data set [4] is Escherichia coli. As to the kind of experiment: Antibacterial activity against ESBL-producing Escherichia coli ATCC 35218 strains 15 1 to 3 assessed as reduction in bacterial growth incubated for 18 to 20 hrs by CLSI based microdilution method. Conditions: time 18-20 hrs. The data set is classed as functional. In short, it runs like this: as §2
The test system of data set [5] is Staphylococcus aureus. In words: Antibacterial activity against methicillin-sensitive Staphylococcus aureus strains 15 1 to 4 assessed as reduction in bacterial growth incubated for 18 to 20 hrs by CLSI based microdilution method. The data set is classed as functional. Conditions: time 18-20 hrs. The method in brief:
as §1

Data set [6] relates to Staphylococcus aureus. In words: Antibacterial activity against methicillin-resistant Staphylococcus aureus strains 15 1 to 4 assessed as reduction in bacterial growth incubated for 18 to 20 hrs by CLSI based microdilution method. Type of data set: functional. As to conditions: time 18-20 hrs. The method in brief:
as §1

Data set [7] deals with Staphylococcus epidermidis. As to the kind of experiment: Antibacterial activity against methicillin-resistant Staphylococcus epidermidis strains 15 1 to 4 assessed as reduction in bacterial growth incubated for 18 to 20 hrs by CLSI based microdilution method. Type of data set: functional. Conditions: time 18-20 hrs. The method in brief: as §1
The nature of data set [8]: Metabolic stability in human liver microsome assessed as metabolic bioavailability at 0.1 uM in presence of NADPH incubated upto 60 mins by LC-MS/MS analysis. Type of data set: ADME. As to conditions: liver microsomes. In short, it runs like this: (§3)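 Compound at 0.1 μM final, in 0.01% DMSO with 0.005% BSA. Incubated with rat or human liver microsomes at 0.33 mg/mL in 0.1 M Tris-HCl, pH 7.4, with 5 mM MgCl₂ and 1 mM NADPH, at 37 °C. Samples at 0, 7, 17, 30 and 60 min quenched with cold methanol and analysed by LC-MS/MS. Half-life, Cl_int and MF% derived as previously described.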

Data set [9] is described as follows: Metabolic stability in rat liver microsome assessed as intrinsic clearance at 0.1 uM in presence of NADPH incubated upto 60 mins by LC-MS/MS analysis. As to conditions: microsomes, 1 h. The data set is classed as ADME. The method in brief: as §3
A short description of data set [10]: Metabolic stability in human liver microsome assessed as intrinsic clearance at 0.1 uM in presence of NADPH incubated upto 60 mins by LC-MS/MS analysis. Type of data set: ADME. As to conditions: microsomes, 1 h. The method in brief:
as §3

Data set [11] can be described thus: Metabolic stability in human liver microsome assessed as elimination half life at 0.1 uM in presence of NADPH incubated upto 60 mins by LC-MS/MS analysis. As to conditions: liver microsomes, read-out: beta t1/2. Type of data set: ADME. In short, it runs like this: as §3
Data set [12] can be described thus: Metabolic stability in rat liver microsome assessed as metabolic bioavailability at 0.1 uM in presence of NADPH incubated upto 60 mins by LC-MS/MS analysis. Type of data set: ADME. As to conditions: liver microsomes. The method in brief:
as §3

A short description of data set [13]: Metabolic stability in rat liver microsome assessed as elimination half life at 0.1 uM in presence of NADPH incubated upto 60 mins by LC-MS/MS analysis. The data set is classed as ADME. Conditions: liver microsomes, read-out: beta t1/2. The method in brief: as §3

Consider `CCC(CN)=C1CN(c2nc(Oc3ccc4c(c3)C(=O)NC4)nc3[nH]c4c(NC)cc(F)cc4c23)C1`, for which the minimum inhibitory concentration (MIC) in data set [1] was 0.06 mg/L (≈ 0.123 µM); in data set [2], 16 mg/L (≈ 32.8 µM); in data set [3], > 8 mg/L; in [4], 8 mg/L (≈ 16.4 µM); in data set [5], 0.5 mg/L (≈ 1.03 µM); in data set [6], 0.5 mg/L (≈ 1.03 µM). Moreover, the MIC in data set [7] is 0.06 mg/L (≈ 0.123 µM).

Regarding `CCC(CN)=C1CN(c2nc(N)nc3[nH]c4c(NC)cc(F)cc4c23)C1`, the MIC in data set [1] is 2 mg/L (≈ 5.63 µM); in data set [2] it was ≥ 16 mg/L; in data set [3] it was 2 mg/L (≈ 5.63 µM); in data set [4] it was 4 mg/L (≈ 11.3 µM); in data set [5], > 4 mg/L; in data set [6] it was 4 mg/L (≈ 11.3 µM). Moreover, in data set [7], the MIC stood at 4 mg/L (≈ 11.3 µM).

In the case of `CCC(CN)=C1CN(c2nc(C#N)nc3[nH]c4c(NC)cc(F)cc4c23)C1`, the MIC was found to be 0.25 mg/L (≈ 0.684 µM) in data set [1]; 16 mg/L (≈ 43.8 µM) in data set [2]; 0.25 mg/L (≈ 0.684 µM) in data set [3]; 0.5 mg/L (≈ 1.37 µM) in [4]; 2 mg/L (≈ 5.47 µM) in data set [5]; 2 mg/L (≈ 5.47 µM) in [6]. In [7], the minimum inhibitory concentration (MIC) was 0.5 mg/L (≈ 1.37 µM).

Take `CNc1cc(F)cc2c1[nH]c1nc(Oc3cnc(C)nc3)nc(N3CCC(=CCN)CC3)c12`: the MIC in data set [1] was 0.25 mg/L (≈ 0.557 µM); in [2] it was ≥ 16 mg/L; in [3] it was > 2 mg/L; in data set [4] it was 8 mg/L (≈ 17.8 µM); in data set [5] it was 1 mg/L (≈ 2.23 µM); in data set [6] it was 0.5 mg/L (≈ 1.11 µM). Also, the MIC in [7] stood at 0.25 mg/L (≈ 0.557 µM).

`CNc1cc(F)cc2c1[nH]c1nc(Oc3cnc(C)nc3)nc(N3CCC(=C(C)CN)CC3)c12`: the MIC in [1] was 0.03 mg/L (≈ 0.0649 µM); in [2], > 8 mg/L; in data set [3], 0.25 mg/L (≈ 0.541 µM); in data set [4] it was 2 mg/L (≈ 4.32 µM); in data set [5], 0.125 mg/L (≈ 0.27 µM); in [6] it was 0.125 mg/L (≈ 0.27 µM). Also, the MIC in [7] is < 0.008 mg/L.

Take `CCC(CO)=C1CN(c2nc(Oc3cnc(C)nc3)nc3[nH]c4c(NC)cc(F)cc4c23)C1`: the Fh at 1 h, 0.1 µM in data set [8] is 27.6%; in data set [12] it was 14.8%. Besides, the MIC in data set [1] is < 0.008 mg/L; in data set [2], ≥ 64 mg/L; in data set [3] it was 0.25 mg/L (≈ 0.556 µM); in [4], 0.25 mg/L (≈ 0.556 µM); in data set [5] it was < 0.008 mg/L. The figures for the CLH in data set [9] and in [10] were 256.1 mL/min/g and 51.4 mL/min/g, respectively. Besides, the half-life at 0.1 µM came to 1.27 h in [11] and 0.76 h in data set [13].
